Assay results from ChEMBL document CHEMBL1147643 (J Med Chem, 2006).
Numbering of substitutions follows the chain as printed. The source made the active and inactive calls. No cut-off for these calls is given here.

What was measured:
Adenosine receptor A3 [1] = target: Adenosine receptor A3 (Homo sapiens, UniProt P0DMS8, T94E); test: Displacement of [125I]I-AB-MECA from human adenosine A3 receptor T94E mutant expressed in COS7 cells; format: cell-based, COS-7
Outline: (§1)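 Receptor cDNA, wild-type or mutant with mutations confirmed by sequencing, transiently transfected into COS-7 cells with Lipofectamine 2000. […] Displacement of agonist radioligand [125I]I-AB-MECA measured; Ki values derived.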

Adenosine receptor A3 [2] = target: T1, Adenosine receptor A3 (Homo sapiens, UniProt P0DMS8); test: Displacement of [125I]I-AB-MECA from wild type adenosine A3 receptor expressed in COS7 cells; format: cell-based, COS-7
T1 sequence (P0DMS8 whole entry): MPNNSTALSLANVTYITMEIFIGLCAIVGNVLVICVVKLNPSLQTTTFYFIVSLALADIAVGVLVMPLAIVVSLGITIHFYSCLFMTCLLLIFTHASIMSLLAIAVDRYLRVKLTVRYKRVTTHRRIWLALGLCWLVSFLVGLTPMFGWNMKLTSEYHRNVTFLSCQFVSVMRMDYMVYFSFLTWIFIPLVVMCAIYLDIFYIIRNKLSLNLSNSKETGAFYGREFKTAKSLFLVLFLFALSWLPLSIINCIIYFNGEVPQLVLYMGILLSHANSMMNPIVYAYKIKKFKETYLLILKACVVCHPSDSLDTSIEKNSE

Adenosine receptor A3 [3] = target: T2, Adenosine receptor A3 (Homo sapiens, UniProt P0DMS8, H272E); test: Displacement of [125I]I-AB-MECA from human adenosine A3 receptor H272E mutant expressed in COS7 cells; format: cell-based, COS-7
Adenosine receptor A3 [4] = target: Adenosine receptor A3 (Homo sapiens, UniProt P0DMS8, T94A); test: Displacement of [125I]I-AB-MECA from human adenosine A3 receptor T94A mutant expressed in COS7 cells; format: cell-based, COS-7; outline: as §1
Adenosine receptor A3 [5] = target: Adenosine receptor A3 (Homo sapiens, UniProt P0DMS8, H272D); test: Displacement of [125I]I-AB-MECA from human adenosine A3 receptor H272D mutant expressed in COS7 cells; format: cell-based, COS-7; outline: as §1
Adenosine receptor A3 [6] = target: Adenosine receptor A3 (Homo sapiens, UniProt P0DMS8, Q167E); test: Displacement of [125I]I-AB-MECA from human adenosine A3 receptor Q167E mutant expressed in COS7 cells; format: cell-based, COS-7; outline: as §1
[7] = target: T3, Adenosine receptor A3 (Homo sapiens) (UniProt P0DMS8); test: Inhibition of [125I]I-AB-MECA binding to wild type adenosine A3 receptor expressed in COS7 cells at 10 uM; format: cell-based; settings: COS-7
T3 sequence (whole entry): T1 sequence (P0DMS8 whole entry)

[8] = test system: T4, Adenosine receptor A3 (Homo sapiens), P0DMS8 [H272E]; test: Inhibition of [125I]I-AB-MECA binding to human adenosine A3 receptor H272E mutant expressed in COS7 cells at 10 uM; format: cell-based; settings: COS-7
T4 sequence (whole entry): T1 sequence (P0DMS8 whole entry) with H272E

[9] = target: T5, Adenosine receptor A1 (Homo sapiens) (UniProt P30542); test: Inhibition of human adenosine A1 receptor expressed in CHO cells at 10 uM; format: cell-based
T5 sequence (whole entry): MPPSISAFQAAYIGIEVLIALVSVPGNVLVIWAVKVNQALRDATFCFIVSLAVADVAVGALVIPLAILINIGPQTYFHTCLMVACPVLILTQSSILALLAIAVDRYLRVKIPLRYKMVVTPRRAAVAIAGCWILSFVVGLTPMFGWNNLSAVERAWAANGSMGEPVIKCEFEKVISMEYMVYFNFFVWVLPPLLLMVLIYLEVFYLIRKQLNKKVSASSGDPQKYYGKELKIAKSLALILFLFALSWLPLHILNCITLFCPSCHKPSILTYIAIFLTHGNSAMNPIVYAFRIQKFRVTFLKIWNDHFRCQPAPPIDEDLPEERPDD

[10] = target: Adenosine receptor A2a (Homo sapiens) (UniProt P29274); test: Inhibition of human adenosine A2A receptor expressed in CHO cells at 10 uM; format: cell-based
[11] = target: T6, Adenosine receptor A2b (Homo sapiens) (UniProt P29275); test: Activity against adenosine A2B receptor expressed in CHO cells by stimulation of cAMP production at 10 uM; format: functional, cell-based
T6 sequence (whole entry): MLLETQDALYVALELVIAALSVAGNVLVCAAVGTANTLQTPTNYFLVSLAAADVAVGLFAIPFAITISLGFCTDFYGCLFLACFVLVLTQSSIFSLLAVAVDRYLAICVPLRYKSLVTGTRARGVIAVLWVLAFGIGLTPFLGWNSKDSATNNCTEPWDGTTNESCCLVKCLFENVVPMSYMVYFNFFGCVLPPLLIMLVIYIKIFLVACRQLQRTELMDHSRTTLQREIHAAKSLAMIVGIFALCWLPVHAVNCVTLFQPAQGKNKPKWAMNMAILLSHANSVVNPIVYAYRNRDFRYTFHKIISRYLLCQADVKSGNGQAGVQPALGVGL

Adenosine receptor A3 [12] = target: T2, Adenosine receptor A3; test: (§2) Activity against human adenosine A3 receptor H272E mutant expressed in COS7 cells as measured by accumulation of inositol phosphate by PLC assay; format: functional, cell-based, COS-7
[13] = test system: T4, Adenosine receptor A3 (Homo sapiens), P0DMS8 [H272E]; test: as §2; format: functional, cell-based; settings: COS-7
[14] = target: T3, Adenosine receptor A3 (Homo sapiens); test: Activity against human wild type adenosine A3 receptor expressed in COS7 cells as measured by accumulation of inositol phosphate by PLC assay; format: functional, cell-based; settings: COS-7

T2 sequence (P0DMS8 whole entry H272E): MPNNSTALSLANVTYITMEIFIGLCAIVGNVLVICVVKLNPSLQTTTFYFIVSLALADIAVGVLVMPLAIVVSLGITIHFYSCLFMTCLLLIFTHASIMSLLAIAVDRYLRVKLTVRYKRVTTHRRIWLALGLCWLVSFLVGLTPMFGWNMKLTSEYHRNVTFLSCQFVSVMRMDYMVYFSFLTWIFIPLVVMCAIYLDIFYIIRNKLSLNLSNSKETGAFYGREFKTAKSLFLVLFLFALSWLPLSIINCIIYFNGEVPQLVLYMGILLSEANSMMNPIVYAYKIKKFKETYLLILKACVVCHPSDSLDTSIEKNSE
Chain of Adenosine receptor A3 (Homo sapiens, UniProt P0DMS8, H272D) (P0DMS8 whole entry H272D): as the sequence (P0DMS8 whole entry H272E) above, with E272D counted along it
Chain of Adenosine receptor A3 (Homo sapiens, UniProt P0DMS8, T94E) (P0DMS8 whole entry T94E): as the sequence (P0DMS8 whole entry H272E) above, with T94E, E272H counted along it
Chain of Adenosine receptor A3 (Homo sapiens, UniProt P0DMS8, Q167E) (P0DMS8 whole entry Q167E): as the sequence (P0DMS8 whole entry H272E) above, with Q167E, E272H counted along it
Chain of Adenosine receptor A2a (Homo sapiens) (P29274 whole entry): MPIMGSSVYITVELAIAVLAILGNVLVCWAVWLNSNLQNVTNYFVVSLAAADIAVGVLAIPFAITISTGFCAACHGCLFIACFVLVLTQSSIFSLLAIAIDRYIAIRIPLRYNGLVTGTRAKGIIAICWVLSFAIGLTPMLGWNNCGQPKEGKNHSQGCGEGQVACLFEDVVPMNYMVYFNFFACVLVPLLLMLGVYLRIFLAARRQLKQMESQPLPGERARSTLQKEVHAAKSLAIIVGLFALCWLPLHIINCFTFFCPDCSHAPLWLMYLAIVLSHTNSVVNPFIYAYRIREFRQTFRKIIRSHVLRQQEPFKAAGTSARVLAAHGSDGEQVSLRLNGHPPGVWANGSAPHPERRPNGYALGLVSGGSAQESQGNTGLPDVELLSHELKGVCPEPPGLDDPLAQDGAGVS
Chain of Adenosine receptor A3 (Homo sapiens, UniProt P0DMS8, T94A) (P0DMS8 whole entry T94A): as the sequence (P0DMS8 whole entry H272E) above, with T94A, E272H counted along it

| SMILES | Ki (Adenosine receptor A3 [1]) [nM] | Ki (Adenosine receptor A3 [2]) [nM] | Ki (Adenosine receptor A3 [3]) [nM] | Ki (Adenosine receptor A3 [4]) [nM] | Ki (Adenosine receptor A3 [5]) [nM] | Ki (Adenosine receptor A3 [6]) [nM] | inhibition [7] [%] | inhibition [8] [%] | inhibition [9] [%] | inhibition [10] [%] | Activity [11] | EC50 (Adenosine receptor A3 [12]) [nM] | Activity [13] | Activity [14] |
| --- | --- | --- | --- | --- | --- | --- | --- | --- | --- | --- | --- | --- | --- | --- |
| COc1ccc(Cl)cc1CNc1ncnc2c1ncn2[C@@H]1O[C@H](CO)[C@@H](CN)[C@H]1O | > 10000 | 13800 | 709 | 9800 | 2000 | > 10000 |  |  |  |  |  |  |  |  |
| NC(=O)N[C@H]1[C@@H](O)[C@H](n2cnc3c(NCc4cccc(I)c4)ncnc32)O[C@@H]1CO | > 10000 | > 10000 | 220 | > 10000 | 470 | > 100000 | 9 |  | < 10 | < 10 | inactive | 180 |  |  |
| CNC(=O)[C@H]1O[C@@H](n2cnc3c(NC)ncnc32)[C@H](O)[C@@H]1NC(N)=O |  |  |  |  |  |  | 7 | 7 | < 10 | < 10 |  |  |  |  |
| NC[C@H]1[C@@H](O)[C@H](n2cnc3c(NCc4cccc(I)c4)ncnc32)O[C@@H]1CO | 10000 | 9500 | 610 | 10700 | 850 | > 10000 |  |  |  |  |  |  |  |  |
| CNC(=O)[C@H]1O[C@@H](n2cnc3c(NCc4cccc(I)c4)ncnc32)[C@H](O)[C@@H]1CN | 110 | 137 | 185 | 120 | 120 | 570 |  |  |  |  |  |  |  |  |
| CC(=O)NC[C@H]1[C@@H](O)[C@H](n2cnc3c(NCc4cccc(I)c4)ncnc32)O[C@@H]1CO | > 10000 | > 10000 | 700 | > 10000 | 1000 | > 10000 | 15 |  |  |  |  |  |  |  |
| CNC(=O)[C@H]1O[C@@H](n2cnc3c(NCc4cccc(I)c4)ncnc32)[C@H](O)[C@@H]1N=[N+]=[N-] | 2000 | 2260 | 186 | 1370 | 140 |  |  |  |  |  |  |  | inactive | inactive |

Continued, values first:

| Ki (Adenosine receptor A3 [1]) [nM] | Ki (Adenosine receptor A3 [2]) [nM] | Ki (Adenosine receptor A3 [3]) [nM] | Ki (Adenosine receptor A3 [4]) [nM] | Ki (Adenosine receptor A3 [5]) [nM] | Ki (Adenosine receptor A3 [6]) [nM] | inhibition [7] [%] | inhibition [8] [%] | inhibition [9] [%] | inhibition [10] [%] | Activity [11] | EC50 (Adenosine receptor A3 [12]) [nM] | Activity [13] | Activity [14] | SMILES |
| --- | --- | --- | --- | --- | --- | --- | --- | --- | --- | --- | --- | --- | --- | --- |
|  |  |  |  |  |  | 3 | 30 | < 10 | < 10 |  |  |  |  | CNc1ncnc2c1ncn2[C@@H]1O[C@H](CO)[C@@H](NC(N)=O)[C@H]1O |
|  | 1500 | > 10000 |  |  |  |  |  |  |  |  |  |  |  | NNC(=O)[C@H]1O[C@@H](n2cnc3c(N)ncnc32)[C@H](O)[C@@H]1O |
|  |  | 2700 |  |  |  | 5 |  | < 10 | < 10 |  |  |  |  | CNC(=O)[C@H]1O[C@@H](n2cnc3c(NCc4cccc(I)c4)ncnc32)[C@H](O)[C@@H]1NC(N)=O |
|  | 22 | 230 |  |  |  |  |  |  |  |  |  | inactive | inactive | [N-]=[N+]=NC[C@H]1S[C@@H](n2cnc3c(NCc4cccc(I)c4)ncnc32)[C@H](O)[C@@H]1O |
|  |  | 200 |  |  |  | 47 |  | 34 | < 10 |  |  |  |  | NC(=O)N[C@H]1[C@@H](O)[C@H](n2cnc3c(NCc4cccc(I)c4)nc(Cl)nc32)O[C@@H]1CO |
| 850 | 557 | 592 |  | 390 | 7200 |  |  |  |  |  |  |  |  | CNC(=O)[C@H]1O[C@@H](n2cnc3c(NCc4cc(Cl)ccc4OC)ncnc32)[C@H](O)[C@@H]1CN |
|  |  |  |  |  |  | 3 | 2 |  |  |  |  |  |  | NC[C@H]1[C@@H](O)[C@H](n2cnc3c(N)ncnc32)O[C@@H]1CO |
